CAL PDZ FP-1 – blocks peptide binding to human CAL PDZ domain | inhibition, % at 20 µM | purified CAL PDZ, TMR-peptide fluorescence polarization, 1 h | 330,000 compounds, 0.02% hits | Q9HD26;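 active means highest replicate inhibition of at least 40%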
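Assay system – tagged CAL PDZ protein CerCALP, purified · Timing – 1 h at RT · Compound – single point, 20 µM · Measured by – fluorescence polarization from S- and P-plane intensities, G-factor corrected · Evaluation – inhibition from polarization loss · Probe or stimulus – TMR reporter peptide T*-PRC34 · Buffer or medium – pH 7.4 phosphate-saline buffer, reducing agent, detergent, IgG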
CDK5 inh – CDK5/p35 (human) kinase inhibition | Q00535+Q15078 | Recombinant CDK5/p35, ADP-Glo luminescence, 60 min | inhibition, % at 10 µM | 330,000 compounds, 0.01% hits;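 active means highest replicate inhibition of at least 50% and at least 75% of replicates reaching 50%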
Rtt109 HAT inh – blocks Candida albicans Rtt109/Vps75 acetyltransferase activity; Q5AAJ8; purified Rtt109/Vps75, ThioGlo CoA-SH fluorescence, 4 h; inhibition, % at 34.9 µM; 330,000 compounds, 0.16% hits; AID 540336;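 active means inhibition of at least 50% in every replicate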
Target sequence (Q5AAJ8 whole entry, looked up): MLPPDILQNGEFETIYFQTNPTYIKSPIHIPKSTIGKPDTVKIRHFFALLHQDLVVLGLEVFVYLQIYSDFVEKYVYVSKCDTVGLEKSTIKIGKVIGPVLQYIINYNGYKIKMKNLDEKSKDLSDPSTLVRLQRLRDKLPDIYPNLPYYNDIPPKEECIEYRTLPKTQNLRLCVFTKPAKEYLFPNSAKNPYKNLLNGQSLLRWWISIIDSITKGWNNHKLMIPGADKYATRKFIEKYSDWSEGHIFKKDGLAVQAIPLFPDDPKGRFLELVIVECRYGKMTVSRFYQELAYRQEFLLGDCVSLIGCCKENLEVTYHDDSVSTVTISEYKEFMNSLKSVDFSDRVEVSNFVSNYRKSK
Dyrk1A ADPGlo – blocks rat Dyrk1A kinase activity; 310,000 compounds, 0.43% hits; Q63470; inhibition, % at 12.5 µM; ADP-Glo luminescence, NFATc1 peptide; in the data active means inhibition above about 50%
dFosB act – mouse delta FosB homodimer activation; P13346; purified delta FosB, TAMRA-CDK5 oligo fluorescence polarization; percent of positive-control signal above neutral wells; activation, % at 25 µM; 340,000 compounds, 0.99% hits;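 active means mean activation above about 17%, with every replicate also reaching it, limit read from the data, passing the limit was not always enough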
CAL PDZ FP-2 – CAL PDZ (human) peptide binding inhibition. Q9HD26. purified CAL PDZ, TMR-peptide fluorescence polarization, 1 h. inhibition, % at 24.9 µM. 300,000 compounds, 0.92% hits. AID 602252;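 active means mean inhibition of at least 30% with at least half of replicates also reaching 30%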
Large screens that a line does not name were inactive. Compounds with a hit are over-represented: about 2.2% of the library has one in this group of screens.

Cc1cccc(-c2nc(N)nc(N)n2)c1	CAL PDZ FP-2 33.8
Clc1nc(Nc2ccccc2)nc(Nc2ccccc2)n1	Rtt109 HAT inh 50.2
Cc1ccc(S(=O)(=O)Nc2ccccc2N2CCCCC2)cc1	none
CC1(C)C2CC=C(/C=N/NC(=O)c3ccc(O)cc3)C1C2 (stereo not given)	CAL PDZ FP-2 78
COc1ccc2cc(C(=O)N3CCC(Cc4ccccc4)CC3)[nH]c2c1	none
Cc1cccc(Nc2nc(N)c([N+](=O)[O-])c(NCCO)n2)c1	CAL PDZ FP-2 47 (no result: Dyrk1A ADPGlo)
O=C(Cn1ccc([N+](=O)[O-])n1)NCc1nc2ccccc2[nH]1	CAL PDZ FP-2 44.2 (no result: Dyrk1A ADPGlo)
Cc1cccc(C)c1N(CC(=O)N1CCOCC1)S(C)(=O)=O	CAL PDZ FP-2 44.3 (no result: CAL PDZ FP-1)
CC(C)N(C(=O)COC(=O)c1cccc(N(C)C)c1)c1ccccc1	CAL PDZ FP-2 49
CCOc1ccc(CC(=O)N/N=C/c2cccnc2)cc1OCC	none
NCC1CC2c3ccccc3C1c1ccccc12 (stereo not given)	CAL PDZ FP-2 92.4 (no result: CAL PDZ FP-1)
CC(=O)c1cc(Cl)ccc1OCC(=O)Nc1cccc(S(=O)(=O)N2CCCC2)c1	CAL PDZ FP-2 50 (no result: Dyrk1A ADPGlo)
COc1cc(C2C3=C(Nc4nc(N)[nH]c(=O)c42)c2ccccc2C3=O)ccc1O (stereo not given)	dFosB act 43
Cn1c(=O)c2c(nc(N/N=C/c3cccnc3)n2Cc2ccc(F)cc2)n(C)c1=O	none (no result: CAL PDZ FP-2)
c1ccc(C2Nc3cccc4cccc(c34)N2)cc1	none
NC(=O)CC(NC(=O)Cc1ccc(Cl)cc1)c1ccc(NC2CCCCCCC2)c([N+](=O)[O-])c1 (stereo not given)	none
Cc1nonc1NC(=O)CSc1nnc(-c2ccoc2C)n1CC(C)C	CAL PDZ FP-2 176.5 (no result: CAL PDZ FP-1)
O=C(O)CCCC(=O)Nc1ccc2c(c1)oc1ccccc12	none
COCCNC(=O)C(c1ccc(Cl)cc1)N(CCOC)C(=O)CCC(=O)Nc1ccccn1 (stereo not given)	none
C/C(N)=C(/C#N)C(=O)CSc1nc2ccccc2c(=O)n1Cc1ccc(F)cc1	none
O=C(NNS(=O)(=O)c1ccccc1[N+](=O)[O-])c1cccc(Cl)c1	none
COc1ccc(C(=O)N2CCCC(Nc3ccc(F)cc3)C2)c(OC)c1 (stereo not given)	none
CCOC(=O)c1cnn(-c2ccccc2)c1NC(=O)CN1CCCCC1	CAL PDZ FP-2 34 (no result: Dyrk1A ADPGlo)
Cc1nc(SCC(=O)N2CCN(C(=O)c3ccco3)CC2)c2c(C)c(C)sc2n1	CAL PDZ FP-2 31 (no result: CAL PDZ FP-1, Dyrk1A ADPGlo)
COc1ccc(-c2[nH]ncc2CNC(C)c2ccccc2Cl)cc1F (stereo not given)	none
Cc1cn(C(C)C)c(=O)n(-c2ccccc2)c1=O	CAL PDZ FP-2 33 (no result: CAL PDZ FP-1)
Cc1ccccc1Oc1ccc2c(c1)[C@@H]1C[C@H](N(C)C(=O)c3ccc(C#N)cc3)[C@H]([C@H](C)O)C(=O)N1CC2	none (no result: Dyrk1A ADPGlo)
COc1ccc(NS(=O)(=O)c2ccc(OC)c(NC(=O)CCC3CCCCC3)c2)cc1	none
CN1CCN(C(=O)CC2C(=O)NCCN2Cc2ccc(-c3ccccc3)cc2)CC1 (stereo not given)	CAL PDZ FP-2 71.3
CC(=O)CSc1nc2c(c(=O)[nH]c(=O)n2C)n1CCCc1ccccc1	none
O=C(c1ccc2nccnc2c1)N1CCCC(Nc2ccc(F)c(F)c2)C1 (stereo not given)	CAL PDZ FP-2 51.3
Cc1cccc(C(=O)NCc2nnc(SCC(=O)Nc3nnc(C)s3)n2C)c1	none
NC(=O)Cn1c(O)c(N=NC(=O)CNC(=O)/C=C/c2ccccc2)c2ccccc21	dFosB act 18.2
COc1cccc2nc3c(C(=O)NCCN(C)C)cccc3cc12	none
C=CCNc1nc(Nc2ccc([N+](=O)[O-])cc2)nc(OC)n1	none
CCc1ccccc1NC(=O)C1CCN(C(=O)c2ccc([N+](=O)[O-])cc2)CC1	Rtt109 HAT inh 58
Cc1ccsc1CN(C)C(=O)C1CCC(=O)N(CCc2cccc(F)c2)C1 (stereo not given)	none
O=[N+]([O-])c1cc(-c2cnc3ccccc3n2)ccc1Oc1ccc(Cl)cc1	CAL PDZ FP-2 active (no result: Dyrk1A ADPGlo)
Cc1ccc(NC2CCCN(C(=O)CCN3CCCCO3)C2)cc1C (stereo not given)	CAL PDZ FP-2 61.8
CC(=O)N1CCN(CC(O)COc2ccc(S(=O)(=O)N3CCOCC3)cc2)CC1 (stereo not given)	none (no result: Dyrk1A ADPGlo)
COc1cccc(CNC(=O)N2CCN(c3ccccc3)CC2)c1	none
N#Cc1cccc(N=Cc2c(O)ccc3ccccc23)c1	none
COCCNC(=O)c1onc(CSc2ccc(F)cc2)c1C(=O)NCCOC	CAL PDZ FP-2 31
Cn1nc(C(F)(F)F)c(-c2ccc(F)cc2)c1NC(=O)c1cccnc1	none (no result: CAL PDZ FP-2)
CCOC(=O)c1c(NC(=O)COC(=O)c2nc(Cl)ccc2Cl)sc(C(=O)NC)c1C	none
COc1ccc(C(=O)NNC(=O)c2ccccn2)cc1	CDK5 inh 55
CC(C)(C)OC(=O)n1cc(C(=O)c2ccccc2O)cn1	CAL PDZ FP-2 70
CCc1ccc(C2NC(=S)NC3=C2C(=O)N(c2ccccc2OC)C(c2ccc(CC)cc2)N3)cc1 (stereo not given)	dFosB act 101
CC(=O)NCCn1c(SCC(=O)NCc2ccco2)nc2ccccc2c1=O	none
N=c1ccn2c(n1)O[C@H]1[C@@H](CO)[C@H](O)O[C@H]12	none
COC(=O)C1=C(C)NC(C)=C(C(=O)OC)C1c1ccco1	CAL PDZ FP-2 91.3
CNS(=O)(=O)c1ccc(C)c(S(=O)(=O)NC)c1	none
CCOc1ccc(/C=C2\SC(=S)N(C(C(=O)O)c3ccccc3)C2=O)cc1OC (stereo not given)	none
O=C(Nc1ccc([N+](=O)[O-])cc1)c1cc(Cl)sc1Cl	none
COc1ccc(Cl)cc1C(=O)NNC(=O)CNC(=O)c1ccc(C)s1	CAL PDZ FP-2 54.0
COc1cc(C2NC(=O)NC(c3ccccc3)=C2C(C)=O)c(Cl)cc1OCC(=O)O (stereo not given)	none
O=C1C(=O)N(CCCO)C(c2ccc(Br)cc2)/C1=C(\O)c1ccc(Br)cc1 (stereo not given)	none
O=C(N/N=C/c1cc([N+](=O)[O-])ccc1O)C1CC1	CAL PDZ FP-2 78.6
CCOc1cc(C2Nc3cccc4cccc(c34)N2)ccc1O	dFosB act 31.7
CCc1nn(CC(=O)N(C)C2CCCCC2)c(=O)c2cc3cc(C)ccc3n12	CAL PDZ FP-2 104.1
Oc1ccc(C=NNC(=S)Nc2ccc(F)cc2)c(O)c1	CAL PDZ FP-2 32 (no result: Dyrk1A ADPGlo)
COc1ccc(C)c2sc(N(CCCN(C)C)C(=O)c3ccc(S(=O)(=O)N4CCc5ccccc5C4)cc3)nc12	Rtt109 HAT inh inconclusive, dFosB act 69.7
O=C1NCCCC1C(=O)N/N=C/c1cc([N+](=O)[O-])ccc1O (stereo not given)	none
O=C(Nc1ccc(F)cc1F)c1ccc(S(=O)(=O)N2CCCCC2)cc1	CAL PDZ FP-2 33.5
O=C(Nc1ccc(Br)cn1)c1cccc2c1-c1ccccc1C2=O	none (no result: Dyrk1A ADPGlo)
